Tests used:
RAW264.7 [1] = test: Inhibition of LPS-induced NO production in mouse RAW264.7 cells by Griess assay; format: functional, cell-based
Summary of the method: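 RAW 264.7 mouse macrophages were seeded at 1 × 10^5 cells/well and left to adhere 2 h at 37 °C in 5% CO2. Nitrite accumulated in the supernatant was measured with Griess reagent, and IC50 values were derived. Hydrocortisone served as positive control.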

RAW264.7 [2] = test: Cytotoxicity against mouse RAW264.7 cells by MTT assay; format: cell-based

Row | IC50 (RAW264.7 [1]) | SMILES | Activity (RAW264.7 [2])
1 | 47.7 µM | Cc1coc2c1C(=O)[C@]1(O)[C@@H](C)CC[C@H]1C(CO)=C2 | Non-toxic
2 | 77.9 µM | CC1=CC(=O)C[C@@H]2[C@H]1CC[C@@]2(C)O | Non-toxic
3 | 87.6 µM | CC(C)=C1C[C@@]23O[C@]1(O)C[C@@](C)(O)[C@H]2CC[C@H]3C | Non-toxic
4 | 66.5 µM | C=C(C)[C@H]1CC[C@](C)(O)[C@H]1CC(C(=O)O)=C(C)C | Non-toxic
5 | 48.6 µM | CC(C)=C1C[C@@H]2O[C@H](CC[C@]2(C)O)/C(C)=C/C1=O | Non-toxic

Second part, the compound before the results:

Row | SMILES | IC50 (RAW264.7 [1]) | Activity (RAW264.7 [2])
6 | CC(=O)C(C[C@@H]1[C@H](C(C)=O)CC[C@]1(C)O)=C(C)C | 78.7 µM | Non-toxic
7 | C/C1=C\[C@H](O)C[C@]2(C)O[C@H]2C(=O)c2c(C)coc2C1 | 78.2 µM | Non-toxic
8 | C[C@]12CCC(=O)C=C1CC[C@@H]1[C@@H]2[C@@H](O)C[C@@]2(C)[C@H]1CC[C@]2(O)C(=O)CO [HYDROCORTISONE] | 51.4 µM | 
9 | CC(C)=C1C[C@]2(O)[C@@H](CC[C@@H]2C)[C@@](C)(O)CC1=O | 92.4 µM | Non-toxic
10 | CC1=C2C[C@H]3[C@@](C)(O)CC[C@@]34O[C@@]2(C[C@]4(C)O)OC1=O | 7.6 µM | Non-toxic
11 | CC1=CC(=O)[C@@H]2C[C@@H]3[C@@](C)(O)CC[C@]13OC2(C)C | 79.8 µM | Non-toxic
12 | CC(C)=C1C[C@]2(O)[C@@H](C)CC[C@@H]2[C@@](C)(O)CC1=O | 89.2 µM | Non-toxic
13 | CC1=C2C[C@H]3[C@@](C)(O)CC[C@@]34O[C@@]2(C[C@@]4(C)O)OC1=O | 8.5 µM | Non-toxic
14 | C=C(C)[C@@H]1CC[C@](C)(O)[C@H]1CC(C(=O)O)=C(C)C | 68.4 µM | Non-toxic

Reference: ChEMBL document CHEMBL3351393, “iNOS inhibitory activity of sesquiterpenoids and a monoterpenoid from the rhizomes of Curcuma wenyujin” (J Nat Prod, 2014)
